Key:
[1] = 21-day oral dosage in mice ref 22; cited from earlier work
COLO-320DM cells = assay: BrdU assay; assay type: cell-based, human; details: 48 h
Summary of the method: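 Cells were grown in RPMI-1640 with 10% heat-inactivated FBS and exposed to test compound for 48 h before BrdU incorporation was measured. Tukey-Kramer comparison was against DMSO-treated cells. Experiments were repeated at least twice; representative results are shown with standard deviation.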

[2] = system: TCF/LEF reporter activity; assay: TCF/LEF luciferase reporter assay, L-Wnt3A-stimulated HEK293T; assay type: cell-based; details: 30 h
Summary of the method: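 HEK293T cells were transfected with TCF luciferase reporters. Conditioned medium from L or L‐Wnt3A cells, prepared per the ATCC protocol, was added together with test compound, and luciferase was read after 30 h. Comparison was by Tukey-Kramer test against pTcf7wt-luc-transfected DMSO controls.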

RKO cells = assay: BrdU assay; assay type: cell-based, human; details: 48 h
Summary of the method: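 Cells were kept in DMEM with 10% FBS, treated for 48 h, then assayed for BrdU incorporation. DNA synthesis was compared with DMSO-treated (basal) cells by Tukey-Kramer test. Experiments were repeated at least twice; representative data are shown with standard deviation.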

[3] = system: non-phosphorylated (active) β-catenin; assay: Immunofluorescence staining of active β-catenin in COLO-320DM cells; assay type: cell-based, human; details: 1 μmol/L, 16 h, DMSO 100%
Summary of the method: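 Cells were exposed to 1 μmol/L test compound for 16 h, then immunostained with anti-non-phosphorylated β-catenin antibody (D13A1, 1:500) and counterstained with DAPI. Fluorescence images were quantified, and intensity was expressed relative to DMSO-treated cells (100%).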

[4] = system: TCF/LEF reporter activity; assay: TCF/LEF luciferase reporter assay, COLO-320DM; assay type: cell-based, human; details: 30 h
Summary of the method: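 Cells were transfected with TCF reporter vectors (including pTcf7wt-luc), then exposed to test compound for 30 h and luciferase activity was read. Comparison was by Tukey-Kramer test against pTcf7wt-luc-transfected DMSO-treated cells.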

[5] = system: tankyrase, Axin1/2, β-catenin; assay: Western blot analysis of pharmacodynamic biomarkers in COLO-320DM cells; assay type: cell-based, human; details: 16 h
Summary of the method: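 Cells cultured in RPMI-1640 with 10% heat-inactivated FBS were treated for 16 h. Whole cell lysates were then analysed by western blot.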

SMILES	Body weight and small intestine histology in mice [1]	DNA synthesis (BrdU) (COLO-320DM cells; 10 μmol/L)	DNA synthesis (BrdU) (COLO-320DM cells; concentrations up to 3 μmol/L)	TCF/LEF luciferase activity [2]	DNA synthesis (BrdU) (RKO cells)	DNA synthesis (BrdU) relative to basal level (RKO cells; 10 μmol/L)	Immunofluorescence intensity of active β-catenin [3]	TCF/LEF reporter activity [4]	Tankyrase, Axin1/2 and β-catenin protein levels (western blot) [5]
COc1ccc(C2(CNC(=O)c3ccc(NC(=O)c4ccco4)cc3)CCOCC2)cc1 [JW55]	no body weight alterations or histological changes in the small intestine	–	–	–	–	–	–	–	–
O=C(c1cc(Cc2n[nH]c(=O)c3ccccc23)ccc1F)N1CCN(C(=O)C2CC2)CC1 [olaparib]	–	marginally inhibited	no effects	only marginally inhibited	resistant	half	106%	no effect	did not affect

Reference: article PMC6272098 (Cancer Science, 2018)
